Molecules are shown by their SMILES.

For experiment [1], the system named is U2OS cells stably expressing EGFP-DFCP1. The experiment can be described thus: Omegasome formation, EGFP-DFCP1 puncta by live-cell fluorescent microscopy. The format is cell-based, human. A digest of the protocol:
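U2OS cells stably expressing EGFP-DFCP1 were given vehicle or 100 nM AZD8055, with or without 5 μM test compound, for 2.5 hr. They were imaged live by fluorescence microscopy in the green FITC channel. EGFP-DFCP1 objects per cell were counted in 20–25 cells per condition. Mean ± SEM; two-tailed unpaired t test.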

The subject of experiment [2] is U2OS cells. The experiment can be described thus: Phagophore formation, endogenous ATG12 immunofluorescence. The format is cell-based, human.
The test system of experiment [3] is U2OS cells. Description: Autophagic turnover, BafA1-induced LC3B-II accumulation by immunoblotting. In kind it is cell-based, human. Background: Immunoblotting shows a protein as a band on a membrane.
Experiment [4] has as its system nutrient-starved murine embryonic fibroblasts. The note with it: 1 μM, ref Petherick et al., 2015; cited from earlier work.
Another experiment concerns ULK1. To be noted: ref Egan et al., 2015; cited from earlier work.
In a further experiment the test system is AMPK. The experiment can be described thus: KinaseProfiler radiometric assay, AMPK. To be noted: selectivity profiling, 40 nM ULK-101 or 15 nM ULK-100. In kind it is biochemical, human.
For experiment [5], the system named is 327 recombinant human kinases. The experiment can be described thus: KinaseProfiler radiometric selectivity profiling, wild-type human kinase panel. In kind it is biochemical. The note with it: 326 non-ULK1 kinases; 500 nM SBI-0206965, 40 nM ULK-101, or 15 nM ULK-100.
The mark [6] stands for this setting: 5 μM ULK-101 co-treatment with 100 nM AZD8055, 2.5 hr.

On to `COc1ccc(-c2ccc3c(N4CCOC[C@@H]4C)nc(N4CCOC[C@@H]4C)nc3n2)cc1CO` [AZD8055, reference compound], for which the “Increase in abundance of DFCP1-positive puncta” value in experiment [1] (100 nM AZD8055, 2.5 hr, vs vehicle) is “over 3 fold”. Moreover, the ATG12-positive puncta formation entry with U2OS cells [2] (100 nM AZD8055, 2.5 hr) is reported as “distinct ATG12-positive puncta”. Further, in the experiment on U2OS cells [3] (100 nM AZD8055, within 1 hr), the “Increase in BafA1-induced LC3B-II accumulation” value was “over 2 fold”.
As for `CN1CCc2cc(Nc3ncc(C4CC4)c(NCCCNC(=O)C4CCC4)n3)ccc2C1` [MRT68921], in experiment [4], the “Effect on BafA1-induced LC3-II accumulation” value is given as “block BafA1-induced LC3-II accumulation”.
`CNC(=O)c1ccccc1Oc1nc(Nc2cc(OC)c(OC)c(OC)c2)ncc1Br` [SBI-0206965]: in the experiment on ULK1, the “Effect on Beclin 1 Ser15 phosphorylation in cells” value is listed as “reduce Beclin 1 Ser15 phosphorylation”.
Consider `CC(C)[C@H](NC(=O)c1cc(-c2cnn3cc(-c4ccc(OCCN5CCCCC5)cc4)cnc23)cs1)C(F)(F)F` [ULK-100], for which the “AMPK inhibition in vitro” value in the experiment on AMPK was “inhibited”.
For `O=C(N[C@@H](C1CC1)C(F)(F)F)c1cc(-c2cnn3cc(-c4ccc(F)cc4)cnc23)cs1` [ULK-101], the “Number of other kinases inhibited at least 75% as well as ULK1” value in experiment [5] is recorded as “four”. In the experiment on AMPK, the “AMPK inhibition in vitro” value is on record as “spared”. For the same compound, the “Effect on AZD8055-induced formation of DFCP1-positive structures” value in experiment [1] (setting [6]) is listed as “completely abrogated”. Further, in the experiment on U2OS cells [2] (setting [6]), the “Effect on AZD8055-induced ATG12-positive puncta” value is reported as “strongly suppressed”. In addition, in the experiment with U2OS cells [3] (5 μM ULK-101 with 100 nM AZD8055, 3 hr), the “Effect on AZD8055-induced increase of BafA1-induced LC3B-II accumulation” value is reported as “negated”.

The values above are taken from article PMC6172447 (iScience, 2018).
